ChEMBL document CHEMBL1806375, “Synthesis, molecular modeling and bio-evaluation of cycloalkyl fused 2-aminopyrimidines as antitubercular and antidiabetic agents” (Bioorg Med Chem Lett, 2011)
Values after ≈ are worked out from the molar mass of the structure shown.

What was measured:
[1] = test system: Mycobacterium tuberculosis; assay: Antimycobacterial activity against Mycobacterium tuberculosis H37Rv after 30 days by agar microdilution method; format: functional
How it was run: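 Virulent M. tuberculosis H37Rv strain tested by agar microdilution. Isoniazid and ethambutol served as reference drugs. Read-out is the MIC.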

[2] = target: T1, Glycogen phosphorylase, liver form (Rattus norvegicus) (UniProt P09811); assay: Inhibition of Wistar rat liver glycogen phosphorylase at 100 uM after 30 mins
T1 sequence (whole entry): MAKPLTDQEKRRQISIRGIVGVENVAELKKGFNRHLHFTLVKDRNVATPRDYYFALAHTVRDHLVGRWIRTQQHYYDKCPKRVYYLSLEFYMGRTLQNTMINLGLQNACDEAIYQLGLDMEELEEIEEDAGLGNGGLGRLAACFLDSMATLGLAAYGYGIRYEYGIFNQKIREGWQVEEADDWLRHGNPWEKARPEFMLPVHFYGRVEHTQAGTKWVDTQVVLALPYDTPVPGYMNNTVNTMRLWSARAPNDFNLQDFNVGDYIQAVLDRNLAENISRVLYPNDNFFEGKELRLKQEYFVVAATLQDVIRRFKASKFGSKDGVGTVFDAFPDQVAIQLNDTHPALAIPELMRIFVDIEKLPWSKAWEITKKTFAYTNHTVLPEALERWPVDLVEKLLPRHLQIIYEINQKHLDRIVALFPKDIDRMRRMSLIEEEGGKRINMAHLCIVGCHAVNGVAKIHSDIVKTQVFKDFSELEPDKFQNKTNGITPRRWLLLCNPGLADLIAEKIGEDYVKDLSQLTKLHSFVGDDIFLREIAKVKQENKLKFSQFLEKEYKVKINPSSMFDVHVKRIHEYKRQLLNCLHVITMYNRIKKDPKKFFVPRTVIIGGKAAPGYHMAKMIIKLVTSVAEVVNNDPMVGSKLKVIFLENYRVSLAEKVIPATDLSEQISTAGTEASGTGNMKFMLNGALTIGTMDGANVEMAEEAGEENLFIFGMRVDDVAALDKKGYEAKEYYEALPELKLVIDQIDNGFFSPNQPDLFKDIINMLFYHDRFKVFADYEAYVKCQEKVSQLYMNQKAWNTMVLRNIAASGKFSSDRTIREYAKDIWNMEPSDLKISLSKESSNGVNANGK

Rattus norvegicus = species: Rattus norvegicus; assay: Inhibition of albino rat intestine alpha-glucosidase using p-nitrophenyl-alpha-D-glucopyranoside as substrate at 100 uM
[3] = Cytotoxicity against mouse bone marrow macrophages at 10 times MIC after 48 hrs by MTS assay; format: cell-based; conditions: macrophage
[4] = test system: Mycobacterium tuberculosis; assay: Antimycobacterial activity against Mycobacterium tuberculosis H37Rv infected in mouse bone marrow macrophages assessed as intracellular growth inhibition at 3.12 ug/ml after 4 days; format: functional; conditions: 96 h, read-out: GI
Vero = assay: Cytotoxicity against african green monkey Vero cells at 10 times MIC of Mycobacterium tuberculosis H37Rv after 24 hrs by MTS assay; format: cell-based; conditions: chlorocebus sabaeus
[5] = test system: Mycobacterium tuberculosis; assay: Antimycobacterial activity against Mycobacterium tuberculosis H37Rv infected in mouse bone marrow macrophages assessed as intracellular growth inhibition after 4 days; format: functional

Row | Compound | MIC [1] [µg/mL] | inhibition (Rattus norvegicus) [%] | other results
1 | Nc1nc2c(c(-c3ccc(F)cc3)n1)CCC/C2=C\c1ccc(F)cc1 | 12.5 (≈ 35.8 µM) |  | 
2 | COc1cc(/C=C2\CCCCc3c2nc(N)nc3-c2cc(OC)c(OC)c(OC)c2)cc(OC)c1OC | > 12.5 |  | 
3 | Nc1nc(Cc2ccco2)c2c(n1)/C(=C/Cc1ccco1)CCCC2 | > 12.5 | -4.87 | inhibition [2]: 34.3%
4 | Nc1nc2c(c(-c3ccc(Cl)cc3)n1)CCCC/C2=C\c1ccc(Cl)cc1 | > 12.5 | 11.4 | 
5 | COc1ccc(/C=C2\CCCc3c2nc(N)nc3-c2ccc(OC)c(OC)c2)cc1OC | > 12.5 |  | 
6 | Nc1nc2c(c(-c3ccccc3)n1)CCC/C2=C\c1ccccc1 | 6.25 (≈ 19.9 µM) |  | inhibition [2]: -6.1%
7 | Nc1nc2c(c(-c3ccc4ccccc4c3)n1)CCC/C2=C\c1ccc2ccccc2c1 | 6.25 (≈ 15.1 µM) | -6 | inhibition [2]: -5%
8 | Nc1nc(Cc2ccco2)c2c(n1)/C(=C/Cc1ccco1)CCC2 | > 12.5 |  | 
9 | Nc1nc2c(c(-c3ccc4ccccc4c3)n1)CCCC/C2=C\c1ccc2ccccc2c1 | 3.12 (≈ 7.3 µM) |  | Activity [3]: Non-toxic; inhibition of growth at 3.12 µg/mL [4]: 58%; Activity (Vero): Non-toxic
10 | NNC(=O)c1ccncc1 [ISONIAZID] | 0.75 (≈ 5.47 µM) |  | growth inhibition (GI) [5]: >=99%
11 | Nc1nc2c(c(-c3ccc(Cl)cc3)n1)CCC/C2=C\c1ccc(Cl)cc1 | > 12.5 |  | 
12 | COc1ccc(/C=C2\CCCc3c2nc(N)nc3-c2ccc(OC)cc2)cc1 | > 12.5 |  | inhibition [2]: -10%
13 | Nc1nc2c(c(-c3cccc4ccccc34)n1)CCCC/C2=C\c1cccc2ccccc12 | > 12.5 |  | 
14 | Nc1nc2c(c(-c3ccc(Br)cc3)n1)CCC/C2=C\c1ccc(Br)cc1 | 12.5 (≈ 26.5 µM) |  | 
15 | CC[C@@H](CO)NCCN[C@@H](CC)CO [ETHAMBUTOL] | 3.25 (≈ 15.9 µM) |  | 
16 | Nc1nc2c(c(-c3ccccc3)n1)CCCC/C2=C\c1ccccc1 | > 12.5 | -0.07 | 
17 | COc1cc(/C=C2\CCCc3c2nc(N)nc3-c2cc(OC)c(OC)c(OC)c2)cc(OC)c1OC | > 12.5 |  | 
18 | Nc1nc2c(c(-c3ccc(Br)cc3)n1)CCCC/C2=C\c1ccc(Br)cc1 | > 12.5 | -5.86 | 
19 | COc1ccc(/C=C2\CCCCc3c2nc(N)nc3-c2ccc(OC)cc2)cc1 | > 12.5 |  | 
20 | Nc1nc2c(c(-c3cccc4ccccc34)n1)CCC/C2=C\c1cccc2ccccc12 | 12.5 (≈ 30.2 µM) | 13.7 | inhibition [2]: 11.3%
21 | Nc1nc2c(c(-c3ccc(OCc4ccccc4)cc3)n1)CCC/C2=C\c1ccc(OCc2ccccc2)cc1 | > 12.5 |  | inhibition [2]: -0.87%
22 | COc1ccc(/C=C2\CCCCc3c2nc(N)nc3-c2ccc(OC)c(OC)c2)cc1OC | 6.25 (≈ 14 µM) | -6.4 | 
